For data set [1], the system named is Hepatitis B virus. In words: Antiviral activity against Hepatitis B virus infected in human HepG2(2.2.15) cells assessed as suppression of HbeAg secretion by ELISA. The class given is functional, organism-based.
In data set [2] the test system is Hepatitis B virus. In words: Selectivity ratio of CC50 for human HepG2(2.2.15) cells to IC50 for Hepatitis B virus infected in human HepG2(2.2.15) cells assessed as inhibition of viral replication. Conditions: read-out: Ratio CC50/IC50. The class given is cell-based. In outline: (§1)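 The selectivity index was calculated as CC50/IC50. CC50 is MTT cytotoxicity in HepG2 2.2.15 cells. No index was given where a value could not be obtained.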

For data set [3], the system named is Hepatitis B virus. In words: Antiviral activity against Hepatitis B virus infected in human HepG2(2.2.15) cells assessed as inhibition of viral DNA replication by RT-PCR analysis. The class given is functional, organism-based.
A short description of data set [4]: Cytotoxicity against human HepG2(2.2.15) cells by MTT assay. Format: cell-based. In outline:
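HepG2 2.2.15 cells were exposed to compounds and viability was read by a modified MTT method. CC50 is the concentration giving 50% cytotoxicity. Values are means of at least two experiments.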

The test system of data set [5] is Hepatitis B virus. In words: Selectivity ratio of CC50 for human HepG2(2.2.15) cells to IC50 for Hepatitis B virus infected in human HepG2.2.15 cells assessed as suppression of HBsAg secretion. The class given is cell-based. The settings on record: read-out: Ratio CC50/IC50. The essentials: as §1
Data set [6] concerns Hepatitis B virus. In words: Selectivity ratio of CC50 for human HepG2(2.2.15) cells to IC50 for Hepatitis B virus infected in human HepG2(2.2.15) cells assessed as suppression of HBeAg secretion. The class given is cell-based. Conditions: read-out: Ratio CC50/IC50. The essentials:
as §1

The test system of data set [7] is Hepatitis B virus. In words: Antiviral activity against Hepatitis B virus infected in human HepG2(2.2.15) cells assessed as suppression of HBsAg secretion by ELISA. Format: functional, organism-based. Background: ELISA stands for enzyme-linked immunosorbent assay.

A word on the IC50: it is the point on the concentration scale where inhibition reaches its midpoint. By CC50 is commonly meant the concentration giving 50% cytotoxicity. Read a low CC50 as greater toxicity to the cells. Regarding `CC(=O)[C@]1(O)CC[C@@]2(O)[C@]1(C)[C@H](OC(=O)/C=C(\C)C(C)C)C[C@@H]1[C@@]3(C)CC[C@H](OC(=O)C(C#N)=C(C)C)CC3=CC[C@]12O`, the IC50 with Hepatitis B virus [1] was 221 µM; in the data set with Hepatitis B virus [3] it was 30.6 µM; with Hepatitis B virus [7], 136 µM. Besides, the selectivity ratio in the data set on Hepatitis B virus [2] came to 14.8; in the data set on Hepatitis B virus [5], 3.3; in the data set on Hepatitis B virus [6] it was 2. The CC50 in data set [4] (HepG2(2.2.15) cells) came out at 452 µM.

For `CC(=O)[C@]1(OC(=O)c2cccnc2)CC[C@@]2(O)[C@]1(C)[C@H](OC(=O)/C=C(\C)C(C)C)C[C@@H]1[C@@]3(C)CC[C@H](OC(=O)c4cccnc4)CC3=CC[C@]12O`, the figures for the 50% inhibitory concentration (IC50) in the data set with Hepatitis B virus [1], with Hepatitis B virus [3] and in the data set with Hepatitis B virus [7] were 135 µM, 24.7 µM and 90 µM, respectively. Further, the selectivity ratio was over 24.4 in the data set with Hepatitis B virus [2], over 6.7 in the data set on Hepatitis B virus [5] and over 2.4 in the data set on Hepatitis B virus [6]. In data set [4] (HepG2(2.2.15) cells), half-maximal cytotoxicity (CC50) was put at 602 µM.

As for `CC(=O)[C@]1(O)CC[C@@]2(O)[C@]1(C)[C@H](OC(=O)/C=C(\C)C(C)C)C[C@@H]1[C@@]3(C)CC[C@H](OC(=O)c4cccnc4)CC3=CC[C@]12OC(=O)c1cccnc1`, the IC50 is 204 µM with Hepatitis B virus [1], 97 µM with Hepatitis B virus [3] and 199 µM in the data set with Hepatitis B virus [7]. For the same molecule, the selectivity ratio is 3.6 in the data set with Hepatitis B virus [2], 1.8 in the data set with Hepatitis B virus [5] and 1.7 with Hepatitis B virus [6]. Moreover, in data set [4] (HepG2(2.2.15) cells), half-maximal cytotoxicity (CC50) was put at 350 µM.

Consider `CC(=O)[C@]1(O)CC[C@@]2(O)[C@]1(C)[C@H](OC(=O)/C=C(\C)C(C)C)C[C@@H]1[C@@]3(C)CC[C@H](O)CC3=CC[C@]12O` [CAUDATIN], for which the IC50 is over 183 µM in the data set on Hepatitis B virus [1], 40.6 µM in the data set with Hepatitis B virus [3] and 143 µM in the data set with Hepatitis B virus [7]. In addition, the values for the selectivity ratio in the data set with Hepatitis B virus [2], in the data set with Hepatitis B virus [5] and in the data set on Hepatitis B virus [6] were 6, 1.7 and under 1.3, respectively. Also, the CC50 in data set [4] (hepg2 2.2.15) was found to be 245 µM.

Consider `C[C@H](Cn1cnc2c(N)ncnc21)OCP(=O)(O)O` [TENOFOVIR ANHYDROUS], for which the half-maximal inhibitory concentration (IC50) was 1240 µM in the data set with Hepatitis B virus [1], 0.77 µM in the data set on Hepatitis B virus [3] and 1450 µM in the data set on Hepatitis B virus [7]. Besides, the values for the selectivity ratio in the data set with Hepatitis B virus [2], in the data set on Hepatitis B virus [5] and with Hepatitis B virus [6] were over 2360, over 1.3 and over 1.5, respectively. The molecule further showed a CC50 in data set [4] (HepG2(2.2.15) cells) of over 1820 µM.
